Assay results from different studies.
Lines come from different studies, so protocols differ.
DRD1: D(1A) dopamine receptor (DRD1, Homo sapiens, UniProt P21728)
Tyrosine-protein phosphatase YopH: Tyrosine-protein phosphatase YopH (Yersinia enterocolitica, UniProt P15273)

Compound	target	test	setting	quantity	value
C[C@H](N)Cc1ccccc1	Neuronal acetylcholine receptor subunit alpha-7 (Chrna7, Mus musculus, UniProt P49582)	ligand displacement, radioligand	cell membranes	Ki	49.7 µM
O=C(O)c1cc(-c2ccc([C@H]3C[C@H]4C[C@@H]3NC4=O)cc2)c2ccc(-c3ccc(C(F)(F)F)cc3)cc2c1	DRD1	cell-free assay, radioligand		Ki	1.4 to 2.2 µM
CN(C)c1ccc(/C=C/c2cc(/C=C/c3ccc(N(C)C)cc3)n3n[n+](C)nc3n2)cc1	Tyrosine-protein phosphatase YopH	enzyme activity, inhibitor		IC50	4.44 µM
CNC(C)C(=O)c1ccccc1 (racemic)	Sodium-dependent serotonin transporter (SLC6A4, Homo sapiens, UniProt P31645)	calcium signal, agonist, fluorescence		EC50	24.8 µM
CC(C)CCC[C@@H](C)[C@H]1CC[C@H]2[C@@H]3CC=C4C[C@@H](O)CC[C@]4(C)[C@H]3CC[C@]12C	hly (Listeria monocytogenes, UniProt P13128)	binding	pH 5.5	Kd	0.296 µM
[Na+].[Na+].[Na+].[O]=[V]([O-])([O-])[O-]	Tyrosine-protein phosphatase YopH	enzyme activity, inhibitor		Ki	1.58 µM
CC=C1[C@H]2C=C(C)C[C@]1(N)c1cc(O)c(=O)[nH]c1C2	Cholinesterase (BCHE, Equus caballus, UniProt P81908)	enzyme activity, inhibitor, Ellman		IC50	155 µM
O=C(O)c1cc(-c2ccc([C@@H]3C[C@@H]4C[C@H]3CN4)cc2)c2ccc(-c3ccc(C(F)(F)F)cc3)cc2c1	DRD1	cell-free assay, radioligand		Ki	1.4 to 2.2 µM
NNC(=O)c1ccncc1	Adenosylmethionine-8-amino-7-oxononanoate aminotransferase (Mycobacterium tuberculosis, UniProt P9WQ81)	enzyme activity, inhibitor		Ki	> 100 µM
